Active and inactive are the calls of the source. No cut-off for these calls is given here.
Columns and labels:
MCF7 [1] = experiment: Cytotoxicity against human MCF7 cells at 50 uM by LDH assay; type: functional, cell-based
MCF7 [2] = experiment: Effect on alpha-tubulin acetylation in human MCF7 cells at 50 uM after 6 to 18 hrs by Western blotting analysis; type: functional, cell-based
Method in brief: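 MCF-7 cells seeded 24 h ahead, treated for 6 or 18 h, then lysed in M-PER. Lysates run on SDS-PAGE, transferred to nitrocellulose and probed with mouse monoclonal anti-acetylated α-tubulin and anti-total α-tubulin. Detection with peroxidase anti-mouse secondary and ECL Plus.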

[3] = molecular target: T1, NAD-dependent protein deacetylase sirtuin-1 (Homo sapiens) (UniProt Q96EB6); experiment: Inhibition of SIRT1 in etoposide-induced human MCF7 cells assessed as increase in p53 acetylation at Lys382 at 50 uM after 5 hrs by Western blotting analysis; type: cell-based
T1 sequence (whole entry): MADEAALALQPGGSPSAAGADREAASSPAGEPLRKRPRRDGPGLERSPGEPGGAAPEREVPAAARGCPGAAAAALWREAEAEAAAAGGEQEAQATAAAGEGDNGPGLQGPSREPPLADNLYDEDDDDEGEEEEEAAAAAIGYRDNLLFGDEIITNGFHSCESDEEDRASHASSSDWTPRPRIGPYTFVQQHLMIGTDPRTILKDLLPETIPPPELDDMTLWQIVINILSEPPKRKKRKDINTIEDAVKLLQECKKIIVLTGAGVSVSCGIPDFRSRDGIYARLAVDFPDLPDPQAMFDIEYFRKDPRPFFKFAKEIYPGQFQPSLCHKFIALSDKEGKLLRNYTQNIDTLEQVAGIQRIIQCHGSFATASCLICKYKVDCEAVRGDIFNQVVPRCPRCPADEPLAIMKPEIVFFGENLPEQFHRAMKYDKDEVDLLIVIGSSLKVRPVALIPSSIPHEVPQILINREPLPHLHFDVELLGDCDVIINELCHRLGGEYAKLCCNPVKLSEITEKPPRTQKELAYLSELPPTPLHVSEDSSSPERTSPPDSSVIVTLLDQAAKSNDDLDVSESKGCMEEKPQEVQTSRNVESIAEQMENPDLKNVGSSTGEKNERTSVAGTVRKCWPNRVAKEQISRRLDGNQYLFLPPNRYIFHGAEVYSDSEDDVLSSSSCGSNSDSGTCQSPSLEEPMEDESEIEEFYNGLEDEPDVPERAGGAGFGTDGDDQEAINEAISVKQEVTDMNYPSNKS
Method in brief: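 MCF-7 cells seeded 24 h ahead, then given 50 μM compound and 100 μM etoposide together for 5 h before harvest. Acetylated p53 detected by Western blot; run once per compound.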

A549 [4] = experiment: Growth inhibition of human A549 cells up to 200 uM after 48 hrs by sulforhodamine B assay; type: functional, cell-based
[5] = Cytotoxicity against human ARPE19 cells at 20 uM by LDH assay; type: cell-based; settings: arpe-19, 20 µM
[6] = Cytotoxicity against human SH-SY5Y cells at 20 uM by LDH assay; type: cell-based
[7] = molecular target: T1, NAD-dependent protein deacetylase sirtuin-1 (Homo sapiens); experiment: Inhibition of SIRT1 in etoposide-induced human SH-SY5Y cells assessed as increase in p53 acetylation at Lys382 at 20 uM after 5 hrs by Western blotting analysis; type: cell-based
Method in brief: (§1)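 ARPE-19 or SH-SY5Y cells seeded 24 h ahead, then given 20 μM compound and 100 μM etoposide together for 5 h before harvest. Acetylated p53 detected by Western blot. Mean ± SEM of 2 independent experiments.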

[8] = molecular target: T1, NAD-dependent protein deacetylase sirtuin-1 (Homo sapiens); experiment: Inhibition of SIRT1 in etoposide-induced human ARPE19 cells assessed as increase in p53 acetylation at Lys382 at 20 uM after 5 hrs by Western blotting analysis; type: cell-based; method in brief: as §1
[9] = molecular target: T2, NAD-dependent protein deacetylase sirtuin-3, mitochondrial (Homo sapiens, UniProt Q9NTG7); experiment: Inhibition of human recombinant His-tagged SIRT3 using KI179 as substrate preincubated for 5 mins followed by enzyme addition measured after 1 hr by fluorescence assay
T2 sequence (Q9NTG7 whole entry): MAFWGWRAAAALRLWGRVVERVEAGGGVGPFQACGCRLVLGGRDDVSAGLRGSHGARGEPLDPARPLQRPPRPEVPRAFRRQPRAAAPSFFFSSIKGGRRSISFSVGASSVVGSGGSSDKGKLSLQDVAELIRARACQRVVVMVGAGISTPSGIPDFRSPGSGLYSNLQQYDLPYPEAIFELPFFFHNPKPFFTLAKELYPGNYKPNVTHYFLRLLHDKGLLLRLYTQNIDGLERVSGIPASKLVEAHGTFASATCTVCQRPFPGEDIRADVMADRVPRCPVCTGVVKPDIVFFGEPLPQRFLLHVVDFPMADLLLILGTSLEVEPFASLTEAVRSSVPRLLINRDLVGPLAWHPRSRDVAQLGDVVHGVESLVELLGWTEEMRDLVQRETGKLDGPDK

[10] = molecular target: T3, NAD-dependent protein deacetylase sirtuin-2 (Homo sapiens, UniProt Q8IXJ6); experiment: Inhibition of human recombinant GST-tagged SIRT2 using KI179 as substrate preincubated for 5 mins followed by enzyme addition measured after 1 hr by fluorescence assay
T3 sequence (Q8IXJ6 whole entry): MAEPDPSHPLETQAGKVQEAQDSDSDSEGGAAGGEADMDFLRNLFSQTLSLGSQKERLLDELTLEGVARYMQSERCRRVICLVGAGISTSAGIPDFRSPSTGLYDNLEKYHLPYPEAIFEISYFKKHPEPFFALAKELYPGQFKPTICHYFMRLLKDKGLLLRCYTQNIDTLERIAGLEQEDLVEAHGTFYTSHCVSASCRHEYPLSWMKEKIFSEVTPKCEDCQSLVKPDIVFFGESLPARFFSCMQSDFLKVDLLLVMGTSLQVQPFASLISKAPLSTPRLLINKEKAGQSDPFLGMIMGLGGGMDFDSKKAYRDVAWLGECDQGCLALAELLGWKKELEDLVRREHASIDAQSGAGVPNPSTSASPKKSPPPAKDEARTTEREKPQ
Method in brief: (§2)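 Fluor de Lys deacetylation assay. […] Mix preincubated 5 min at room temperature, started with enzyme, run 1 h at 37°C. Developer with 2 mM nicotinamide then added for 45 min at 37°C before fluorescence reading.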

[11] = molecular target: T4, NAD-dependent protein deacetylase sirtuin-1 (Homo sapiens, UniProt Q96EB6); experiment: Inhibition of human recombinant GST-tagged SIRT1 using KI177 as substrate preincubated for 5 mins followed by enzyme addition measured after 1 hr by fluorescence assay; method in brief: as §2
T4 sequence (Q96EB6 whole entry): T1 sequence (whole entry)

[12] = molecular target: T5, NAD-dependent protein deacetylase sirtuin-2 (Homo sapiens) (UniProt Q8IXJ6); experiment: Inhibition of human recombinant GST-tagged SIRT2 using KI179 as substrate at 50 uM preincubated for 5 mins followed by enzyme addition measured after 1 hr by fluorescence assay relative to control
T5 sequence (whole entry): T3 sequence (Q8IXJ6 whole entry)
Method in brief: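 Recombinant GST-SIRT2, Fluor de Lys assay in SIRT assay buffer. Acetylated peptide KI179 at 0.7 Km (Km 198 µM) and NAD+ at 0.9 Km (reported Km 547 µM). Buffer, substrate, NAD+ and compound in DMSO preincubated 5 min at room temperature. Enzyme added to start; 1 h at 37 °C. Developer with 2 mM nicotinamide added; 45 min at 37 °C; fluorescence read. Mean ± SD, ≥3 experiments.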

[13] = molecular target: T6, NAD-dependent protein deacetylase sirtuin-3, mitochondrial (Homo sapiens) (UniProt Q9NTG7); settings: at 50 µM
T6 sequence (whole entry): T2 sequence (Q9NTG7 whole entry)

[14] = molecular target: T1, NAD-dependent protein deacetylase sirtuin-1 (Homo sapiens); settings: at 50 µM
MCF7 [15] = experiment: Growth inhibition of human MCF7 cells up to 200 uM after 72 hrs by sulforhodamine B assay
MCF7 [16] = experiment: Cytotoxicity against human MCF7 cells assessed as cell death at 100 uM after 18 hrs by propidium iodide staining-based FACS flow cytometric analysis; type: functional
A549 [17] = experiment: Cytotoxicity against human A549 cells assessed as cell death at 100 uM after 18 hrs by propidium iodide staining-based FACS flow cytometric analysis; type: functional
MCF7 [18] = experiment: Cell cycle arrest in human MCF7 cells assessed as accumulation at S phase at 100 uM after 18 hrs by propidium iodide staining-based FACS flow cytometric analysis (reference value: 12.6%); type: functional
MCF7 [19] = experiment: Cell cycle arrest in human MCF7 cells assessed as accumulation at G2 phase at 100 uM after 18 hrs by propidium iodide staining-based FACS flow cytometric analysis (reference value: 14.7%); type: functional
MCF7 [20] = experiment: Cell cycle arrest in human MCF7 cells assessed as accumulation at G1 phase at 100 uM after 18 hrs by propidium iodide staining-based FACS flow cytometric analysis (reference value: 67.6%); type: functional
A549 [21] = experiment: Cell cycle arrest in human A549 cells assessed as accumulation at S phase at 100 uM after 18 hrs by propidium iodide staining-based FACS flow cytometric analysis (reference value: 17.8%); type: functional
A549 [22] = experiment: Cell cycle arrest in human A549 cells assessed as accumulation at G2 phase at 100 uM after 18 hrs by propidium iodide staining-based FACS flow cytometric analysis (reference value: 19.4%); type: functional
A549 [23] = experiment: Cell cycle arrest in human A549 cells assessed as accumulation at G1 phase at 100 uM after 18 hrs by propidium iodide staining-based FACS flow cytometric analysis (reference value: 62.3%); type: functional
A549 [24] = experiment: Growth inhibition of human A549 cells at >= 50 uM after 48 hrs by sulforhodamine B assay; type: functional, cell-based
MCF7 [25] = experiment: Growth inhibition of human MCF7 cells at >= 50 uM after 72 hrs by sulforhodamine B assay

Row | inhibition [3] | inhibition [7] | inhibition [8] | IC50 [10] | IC50 [11] | inhibition [12] | inhibition [14] | SMILES | Activity (MCF7 [1]) | Activity (MCF7 [2]) | Activity [5] | Activity [6] | further results
1 | Active | Active | Active | 1.8 µM | 0.24 µM | 96% | 99% | CC(=S)NCCCC[C@H](NC(=O)[C@@H]1C[C@@H](O)CN1C(=O)OCc1ccccc1)C(=O)NCC(=O)c1ccccc1 | inactive | inactive | Non-toxic | Non-toxic | growth inhibition (GI) (A549 [4]): inactive; IC50 [9]: 3.89 µM; inhibition [13]: 90%; growth inhibition (GI) (MCF7 [15]): inactive
2 | Active | Active | Active | 25.8 µM | 5.98 µM | 66% | 88% | COc1ccc2[nH]cc(CCNC(=O)[C@H](CCCCNC(C)=S)NC(=O)OCc3ccccc3)c2c1 | inactive | inactive | Non-toxic | Non-toxic | Activity (MCF7 [16]): inactive; Activity (A549 [17]): inactive; Activity (MCF7 [18]): 5.7%; Activity (MCF7 [19]): 13.2%; Activity (MCF7 [20]): 77.4%; Activity (A549 [21]): 3%; Activity (A549 [22]): 9.9%; Activity (A549 [23]): 85.7%; growth inhibition (GI) (A549 [24]): Active; growth inhibition (GI) (MCF7 [25]): Active

From ChEMBL document CHEMBL2417552, “Screen of pseudopeptidic inhibitors of human sirtuins 1-3: two lead compounds with antiproliferative effects in cancer cells” (J Med Chem, 2013)
